Screening results from PubChem BioAssay.
TMEM16A act – TMEM16A chloride channel activators or potentiators, primary screen, cell-based, HTS; Anoctamin-1 (Mus musculus), Q8BHY3; HEK293 TMEM16A/YFP-H148Q/I152L, iodide quench fluorescence; active compounds read low; B-score at 10 µM; actives 0.3% (n = 340,000); AID 623877, 2012;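 active = fluorescence-ratio B-score plate-corrected deviation score at least 3 library SD below zero, with starting fluorescence score within 5 deviations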;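 note: channel opened by trigger with iodide after compound preincubation; score built on the fluorescence ratio of max minus min over baseline; more negative score means more quench and so TMEM16A activation or potentiation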
ANO1 block – TMEM16A chloride channel inhibitors, primary screen, cell-based, HTS; Anoctamin-1 (Mus musculus), Q8BHY3; HEK293 TMEM16A/YFP iodide influx fluorescence, ionomycin; normalized B-score (activity score, 25-100; higher = stronger inhibition) at 10 µM; actives 1.2% (n = 310,000);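 active = ratio plate-corrected score three or more library SD toward inhibition, starting fluorescence score within five deviations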;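 note: score derived from kinetic fluorescence span divided by baseline fluorescence per well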
CHT PAM – CHT positive allosteric modulators, primary screen, cell-based, membrane potential dye, choline EC20; High affinity choline transporter 1 (Homo sapiens), Q9GZV3; CHT-expressing cells; active compounds read high; LV-AA mutant CHT in HEK293 cells; B-score at 10 µM; actives 0.49% (n = 310,000); AID 488977, 2010;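 active = initial fluorescence not abnormally high and integrated response B-score, plate-corrected, over 3 SD above library mean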
VIM-2 inhibitor – VIM-2 metallo-beta-lactamase inhibitors, primary screen, biochemical, epi-absorbance readout, Pseudomonas aeruginosa enzyme. purified VIM-2, nitrocefin hydrolysis, epi-absorbance fluorescence. inhibition, % at 5.6 µM. actives 0.89% (n = 290,000);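 active = inhibition above the mean of all tested compounds plus 3 SD, cutoff set per screening run, cut at about 7.5% in these data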;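 note: red hydrolysis product quenches plate fluorescence so inhibitors raise well fluorescence; 0% = enzyme with DMSO and 100% = DMSO without enzyme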
CHT inh – inhibitors of human choline transporter CHT; CHT-expressing cells, membrane potential dye, choline response; active compounds read low; B-score at 10 µM; actives 0.86% (n = 310,000); High affinity choline transporter 1 (Homo sapiens), Q9GZV3;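 active = B-score over 3 SD under the library average, and starting fluorescence ratio not unusually high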;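 note: choline stimulus applied at its EC90 after an EC20 pre-addition; B-score computed on integrated fluorescence ratio after choline addition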
IMP-1 inh – IMP-1 metallo-beta-lactamase inhibitors, primary screen, biochemical, epi-absorbance readout, Pseudomonas aeruginosa enzyme | metallo-beta-lactamase IMP-1 (Pseudomonas aeruginosa) | purified IMP-1, nitrocefin hydrolysis, epi-absorbance fluorescence | inhibition, % at 5.6 µM | actives 0.45% (n = 290,000) | AID 1556, 2009;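 active = inhibition above the mean plus 3 SD of all compounds in the same screening run, cut at about 4.5% in these data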;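 note: 0% = IMP-1 with DMSO and 100% = DMSO wells lacking enzyme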
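Material – recombinant IMP-1 enzyme, purified · Amount – IMP-1 0.2 nM before substrate addition · Medium – HEPES buffer pH 7.1 with ZnSO4 and Brij 35 · Timing – 25 °C, 15 min preincubation, 25 min reaction · Measured by – plate fluorescence quenching by hydrolysis product, ex 480/em 530 nm · Read-out – percent enzyme inhibition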
CHT act confirm – CHT activators, confirmation, cell-based, membrane potential dye, duplicate. actives 91% (n = 2,500). AID 504833, 2011. activation, % at 10 µM. CHT-expressing cells, membrane potential dye fluorescence (FDSS); % of choline EC20–EC90 response window; HEK293 expressing CHT LV-AA mutant; choline added at its EC20. shares compounds with CHT PAM;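 active = primary screen active, with duplicate mean activation above negative control mean plus 3 SD, cut at about 11% in these data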
HEK293 MP dye – membrane potential response in parental HEK293 cells, counter-screen for CHT activator project, cell-based, membrane potential dye; shares compounds with CHT PAM; membrane potential dye fluorescence (FDSS); measured after EC20 choline addition; ratio readout change at 10 µM, hits read low; actives 62% (n = 2,500);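 active = duplicate-averaged ratio beyond 3 SD from buffer wells, up or down, though filed actives are nearly all decreases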
The depositor's hits bear a star; i = inactive; . = no result given. In the library only some 3.4% were active in any assay of this set; here they are far more common.

SMILES | TMEM16A act | ANO1 block | CHT PAM | VIM-2 inhibitor | CHT inh | IMP-1 inh | CHT act confirm | HEK293 MP dye
CN(Cc1ccccc1)C(=O)c1[nH]cnc1C(=O)N[C@@H](CCCCNC(=O)OC(C)(C)C)C(=O)OC(C)(C)C | i | i | 11* | -4 | i | -3 | 20* | i
COc1ccc(C(CNC(=O)c2ccc(OC)c(S(=O)(=O)N3CCCC3)c2)N2CCCC2)cc1 (configuration not stated) | i | . | . | . | . | . | . | .
CCOC(=O)/C(=C/C=C1\Sc2ccccc2N1CC)C(C)=O | i | i | i | 5 | i | 4 | . | .
COc1cccc2c3c(c(C)nc12)CC(C)O3 (configuration not stated) | i | i | 9.9* | 0 | i | 0 | 53* | -70*
CC(C)COC(=O)c1cc(-c2ccc(/C=N/n3cnnc3)o2)ccc1Cl | i | i | i | 1 | i | -4 | . | .
CCN(CC)P(=O)(Nc1ccccc1Br)c1ccc(N(C)C)cc1NC(=O)c1ccco1 (configuration not stated) | i | i | i | -1 | i | -1 | . | .
CC(=O)Cn1nnc2sc(-c3ccccc3)cc2c1=O | i | i | i | 0 | i | -2 | . | .
COC(=O)CC1C(=O)NCCN1C(=O)c1cc([N+](=O)[O-])ccc1Cl (configuration not stated) | i | i | i | -1 | i | -4 | . | .
Cc1nn(C)c(Oc2cccc(Cl)c2)c1C(=O)Nc1ccc(F)cc1F | i | i | i | 1 | i | 0 | 30* | i
COc1ccccc1C(CNc1ncnc2sc(C)c(C)c12)N(C)C (configuration not stated) | i | i | i | 7 | i | -3 | 54* | -52*
CCCN1CCN(S(=O)(=O)c2ccc(-c3cc(C)no3)s2)CC1 | i | i | i | 0 | i | -1 | . | .
CCOC(=O)CC1=CCc2c1ccc(OC)c2OC | i | . | . | . | . | . | . | .
Cc1cc2c3c(ccc(C)c3n1)N=CN2c1ccccc1 | i | i | i | 8.4* | i | 0 | 49* | -60*
CSc1ccc(S(=O)(=O)NCC(=O)OCC(=O)N2CCC(C)CC2)cc1[N+](=O)[O-] | i | . | . | . | . | . | . | .
C=CCOC(=O)c1cn(CC)c2nc(C)ccc2c1=O | i | i | 10* | 1 | i | -3 | 73* | -67*
CC1=NOC(=O)/C1=C/c1ccc(O)cc1 | i | i | i | -1 | i | -2 | . | .
CN(C)S(=O)(=O)c1ccc(NC(=O)CN2C(=O)NC(Cc3ccccc3)C2=O)cc1 (configuration not stated) | i | . | . | . | . | . | . | .
Cc1nc2cc(NC(=O)N3CCC(c4ccccc4)C3)ccc2n1C (configuration not stated) | i | i | i | -5 | i | -2 | . | .
COc1ccccc1C1CC(c2ccc(Cl)cc2)Nc2ncnn21 (configuration not stated) | i | i | i | -3 | i | -2 | 30* | i
COc1ccc(NCC(=O)Nc2cccc(S(=O)(=O)N3CCCC3)c2)cc1Cl | i | . | . | . | . | . | . | .
CCCc1n(CC)c2ccccc2[n+]1CC(O)COC1CCCCC1 (configuration not stated) | i | i | 7* | -2 | i | -2 | 40* | i
